Source: ChEMBL document CHEMBL3091406, “Design and synthesis of novel antimicrobials with activity against Gram-positive bacteria and mycobacterial species, including M. tuberculosis” (2013)
Converted amounts (≈) assume the structure as drawn.

How the values were obtained:
Assay type in all cases: functional
[1] = tested on: Mycolicibacterium smegmatis; test: Antimycobacterial activity against Mycobacterium smegmatis
Bacillus cereus = test: Antibacterial activity against Bacillus cereus by CLSI method
Escherichia coli = test: Antibacterial activity against Escherichia coli […] by CLSI method
Staphylococcus aureus = test: Antibacterial activity against Staphylococcus aureus ATCC 29213 by CLSI method
[2] = tested on: Mycolicibacterium fortuitum; test: Antimycobacterial activity against Mycobacterium fortuitum
Method in brief: (§1)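 MIC in Middlebrook 7H9 broth with 10% OADC; strains from University of Wisconsin-La Crosse culture collection; rifampin as positive control; reported MIC is compiled from geometric means of three separate runs.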

[3] = tested on: Mycobacterium intracellulare; test: Antimycobacterial activity against Mycobacterium intracellulare; method in brief: as §1
Mycobacteroides chelonae = test: Antimycobacterial activity against Mycobacterium chelonae; method in brief: as §1
Mycobacterium kansasii = test: Antimycobacterial activity against Mycobacterium kansasii; method in brief: as §1
Mycobacterium avium = test: Antimycobacterial activity against Mycobacterium avium; method in brief: as §1
[4] = tested on: Mycobacterium tuberculosis; test: Ratio of ethambutol MIC to compound MIC for Mycobacterium tuberculosis H37Rv after 7 days by BacTiter-Glo method
[5] = tested on: Mycobacterium tuberculosis; test: Antimycobacterial activity against Mycobacterium tuberculosis H37Rv after 7 days by BacTiter-Glo method; conditions: 168 h
Method in brief: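 Strain H37Rv in 384-well plates, Middlebrook 7H12 broth with palmitate and 0.5% BSA; compounds diluted in medium to 2× final concentration; inoculum 1-2 × 10⁵ CFU/mL; amikacin positive control on every plate; 7 days at 37 °C, ~95% humidity; compound autofluorescence pre-read (ex 535/em 590 nm); BacTiter-Glo reagent added, 20 min room temperature, luminescence read.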

[6] = tested on: Mycolicibacterium smegmatis; test: Ratio of rifampin MIC to compound MIC for Mycobacterium smegmatis

| SMILES | MIC [1] [µg/mL] | MIC (Bacillus cereus) [µg/mL] | MIC (Escherichia coli) [µg/mL] | MIC (Staphylococcus aureus) [µg/mL] | MIC [2] [µg/mL] | MIC [3] [µg/mL] | MIC (Mycobacteroides chelonae) [µg/mL] | MIC (Mycobacterium kansasii) [µg/mL] | MIC (Mycobacterium avium) [µg/mL] | Ratio [4] | MIC [5] [µg/mL] | Ratio [6] |
| --- | --- | --- | --- | --- | --- | --- | --- | --- | --- | --- | --- | --- |
| CCOC(=O)/C=C\Sc1ccc(C(C)(C)C)cc1 | 16 (≈ 60.5 µM) | > 128 | > 128 | > 128 | – | – | – | – | – | – | – | – |
| CC(C)(C)c1ccc(C(=O)/C=C/C(=O)O)cc1 | > 128 | – | > 128 | 32 (≈ 138 µM) | > 125 | – | – | – | – | – | – | – |
| CC(C)(C)c1ccc(S/C=C\C(=O)NC2CC2)cc1 | > 128 | > 128 | > 128 | > 128 | – | – | – | – | – | – | – | – |
| CCOC(=O)/C=C\C(=O)c1ccc(C(C)(C)C)cc1 | 8 (≈ 30.7 µM) | 8 (≈ 30.7 µM) | > 128 | 4 (≈ 15.4 µM) | 8 (≈ 30.7 µM) | 8 (≈ 30.7 µM) | 16 (≈ 61.5 µM) | 64 (≈ 246 µM) | 32 (≈ 123 µM) | 1.5 | 0.8 (≈ 3.07 µM) | 8 |
| CCOC(=O)/C=C/C(=O)c1ccc(C(C)(C)C)cc1 | 8 (≈ 30.7 µM) | 4 (≈ 15.4 µM) | > 128 | 2 (≈ 7.68 µM) | 4 (≈ 15.4 µM) | 4 (≈ 15.4 µM) | 8 (≈ 30.7 µM) | 32 (≈ 123 µM) | 16 (≈ 61.5 µM) | 1.5 | 0.8 (≈ 3.07 µM) | 8 |
| CCOC(=O)CCC(=O)c1ccc(C(C)(C)C)cc1 | > 128 | – | > 128 | > 128 | > 128 | > 128 | > 128 | > 128 | > 128 | – | – | – |
| CCOC(=O)CCCc1ccc(C(C)(C)C)cc1 | 64 (≈ 258 µM) | – | > 128 | > 128 | 32 (≈ 129 µM) | > 128 | 32 (≈ 129 µM) | 128 (≈ 515 µM) | > 128 | – | – | – |
| CC(C)=CCOC(=O)/C=C/C(=O)c1ccc(C(C)(C)C)cc1 | > 128 | – | > 128 | 0.5 (≈ 1.66 µM) | 64 (≈ 213 µM) | > 128 | 32 (≈ 107 µM) | > 128 | > 128 | – | – | – |
| CCOC(=O)/C=C/Cc1ccc(C(C)(C)C)cc1 | > 128 | – | > 128 | 16 (≈ 64.9 µM) | > 128 | > 128 | > 128 | > 128 | > 128 | – | – | – |
| CCOC(=O)c1ccccc1C(=O)c1ccc(C(C)(C)C)cc1 | > 128 | – | > 128 | > 128 | > 128 | > 128 | > 128 | > 128 | > 128 | – | – | – |
| CCOC(=O)/C=C\C(=O)c1cc2ccccc2s1 | 4 (≈ 15.4 µM) | – | 128 (≈ 492 µM) | 1 (≈ 3.84 µM) | 16 (≈ 61.5 µM) | 4 (≈ 15.4 µM) | 8 (≈ 30.7 µM) | 8 (≈ 30.7 µM) | 16 (≈ 61.5 µM) | 3 | 0.4 (≈ 1.54 µM) | 16 |
| CCOC(=O)CCSc1ccc(C(C)(C)C)cc1 | > 128 | > 128 | > 128 | > 128 | > 128 | > 128 | > 128 | > 128 | > 128 | – | – | – |
| CCOC(=O)C#CC(=O)c1ccc(C(C)(C)C)cc1 | > 128 | > 128 | > 128 | > 128 | > 128 | > 128 | > 128 | > 128 | > 128 | – | – | – |
| CCOC(=O)[C@@H]1C[C@H]1C(=O)c1ccc(C(C)(C)C)cc1 | 16 (≈ 58.3 µM) | – | > 128 | 64 (≈ 233 µM) | 64 (≈ 233 µM) | – | – | – | – | – | – | – |
| CCOC(=O)[C@@H]1O[C@H]1C(=O)c1ccc(C(C)(C)C)cc1 | 128 (≈ 463 µM) | – | > 128 | 32 (≈ 116 µM) | > 128 | – | – | – | – | – | – | – |
| CC(C)(C)c1ccc(S/C=C\C(=O)O)cc1 | > 128 | 128 (≈ 542 µM) | > 128 | > 128 | – | – | – | – | – | – | – | – |
| O=C(O)/C=C\Sc1nc2ccccc2s1 | > 128 | > 128 | > 128 | > 128 | – | – | – | – | – | – | – | – |
| CC(C)(C)c1ccc(S/C=C\C(=O)OCC2CC2)cc1 | 16 (≈ 55.1 µM) | 128 (≈ 441 µM) | > 128 | > 128 | – | – | – | – | – | – | – | – |
| CC(C)N(C(=O)/C=C\Sc1nc2ccccc2s1)C(C)C | > 128 | > 128 | > 128 | > 128 | – | – | – | – | – | – | – | – |
| CC(C)(C)c1ccc(S/C=C\C(=O)Nc2ccccc2)cc1 | > 128 | > 128 | > 128 | > 128 | – | – | – | – | – | – | – | – |
| CN(C(=O)/C=C\Sc1ccc(C(C)(C)C)cc1)c1ccccc1 | 32 (≈ 98.3 µM) | > 128 | > 128 | > 128 | – | – | – | – | – | – | – | – |
| CNC(=O)/C=C\Sc1ccc(C(C)(C)C)cc1 | > 128 | 128 (≈ 513 µM) | > 128 | > 128 | – | – | – | – | – | – | – | – |
| CN(C)C(=O)/C=C\Sc1ccc(C(C)(C)C)cc1 | 64 (≈ 243 µM) | 16 (≈ 60.7 µM) | > 128 | > 128 | – | – | – | – | – | – | – | – |
| CC(C)N(C(=O)/C=C\Sc1ccc(C(C)(C)C)cc1)C(C)C | 64 (≈ 200 µM) | > 128 | > 128 | > 128 | – | – | – | – | – | – | – | – |
| CC[C@@H](CO)NCCN[C@@H](CC)CO [ETHAMBUTOL] | – | – | – | – | – | – | – | – | – | – | 1.2 (≈ 5.87 µM) | – |
| NNC(=O)c1ccncc1 [ISONIAZID] | – | – | – | – | – | – | – | – | – | – | 0.25 (≈ 1.82 µM) | – |
| CO[C@H]1/C=C/O[C@@]2(C)Oc3c(C)c(O)c4c(O)c(c(/C=N/N5CCN(C)CC5)c(O)c4c3C2=O)NC(=O)/C(C)=C\C=C\[C@H](C)[C@H](O)[C@@H](C)[C@@H](O)[C@@H](C)[C@H](OC(C)=O)[C@@H]1C [RIFAMPIN] | 64 (≈ 77.8 µM) | – | – | – | 32 (≈ 38.9 µM) | 1 (≈ 1.22 µM) | 32 (≈ 38.9 µM) | 0.5 (≈ 0.608 µM) | 2 (≈ 2.43 µM) | – | < 0.03 | – |
| CN(C)[C@@H]1C(O)=C(C(N)=O)C(=O)[C@@]2(O)C(O)=C3C(=O)c4c(O)cccc4[C@@](C)(O)[C@H]3C[C@@H]12 [TETRACYCLINE] | – | – | 1 (≈ 2.25 µM) | 0.25 (≈ 0.563 µM) | – | – | – | – | – | – | – | – |
